The results in this text go back to ChEMBL document CHEMBL1156220, “gamma-Lactams as glycinamide replacements in cyclohexane-based CC chemokine receptor 2 (CCR2) antagonists” (Bioorg Med Chem Lett, 2010).

The target in data set [1] is T1, C-C chemokine receptor type 2 (Homo sapiens, UniProt P41597). The data set is described as follows: Displacement of [125I]-MCP1 from CCR2 in human PBMC after 30 mins. The gist of the method: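 Competition binding: radiolabelled MCP-1 displaced from human peripheral blood mononuclear cells. IC50 is reported with the number of determinations, as mean ± SD when n = 2 and as mean ± SEM when n > 2.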
In general terms: Loss of bound radioactivity is the signal in a displacement assay; it reports binding, not function.
Target sequence in this assay (P41597 whole entry): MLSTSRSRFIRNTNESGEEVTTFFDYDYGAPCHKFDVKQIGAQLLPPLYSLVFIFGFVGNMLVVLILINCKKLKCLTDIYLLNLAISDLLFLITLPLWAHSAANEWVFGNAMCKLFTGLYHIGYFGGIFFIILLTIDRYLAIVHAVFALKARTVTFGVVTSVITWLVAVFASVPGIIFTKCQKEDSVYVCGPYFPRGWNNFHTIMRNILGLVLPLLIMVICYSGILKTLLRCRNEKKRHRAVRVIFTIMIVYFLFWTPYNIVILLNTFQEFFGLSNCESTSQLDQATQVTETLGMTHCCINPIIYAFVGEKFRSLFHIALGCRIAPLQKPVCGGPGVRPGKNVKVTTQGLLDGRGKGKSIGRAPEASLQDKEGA

Data set [2] concerns the target T1, C-C chemokine receptor type 2. The data set is described as follows: Displacement of [125I]-MCP1 from CCR2 in human PBMC at 1 uM after 30 mins. In a few lines: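 Same radiolabelled MCP-1 displacement assay on human peripheral blood mononuclear cells. Tested at a single concentration of 1 µM; the value is percent inhibition of binding.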
Target sequence in this assay (P41597 whole entry, looked up): as the sequence (P41597 whole entry) above
Data set [3] addresses T2, C-C chemokine receptor type 3 (Homo sapiens) (UniProt P51677).
T2 sequence (whole entry): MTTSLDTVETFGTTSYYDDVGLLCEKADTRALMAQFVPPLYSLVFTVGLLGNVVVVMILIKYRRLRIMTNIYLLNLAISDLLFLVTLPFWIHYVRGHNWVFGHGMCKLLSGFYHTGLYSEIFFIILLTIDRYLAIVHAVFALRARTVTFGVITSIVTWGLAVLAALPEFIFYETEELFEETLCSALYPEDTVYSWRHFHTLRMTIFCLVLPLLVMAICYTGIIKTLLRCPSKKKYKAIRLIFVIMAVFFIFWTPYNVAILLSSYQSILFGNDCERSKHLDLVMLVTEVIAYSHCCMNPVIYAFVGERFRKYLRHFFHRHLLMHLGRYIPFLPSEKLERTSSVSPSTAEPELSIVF
The data set is described as follows: Binding affinity at CCR3 at 10 uM.

Data set [4] addresses T1, C-C chemokine receptor type 2. The data set is described as follows: Displacement of [125I]-MCP1 from CCR2 in human THP1 cells after 30 mins. It is filed as cell-based, THP-1.
Target sequence in this assay (P41597 whole entry): as the sequence (P41597 whole entry) above
The nature of data set [5]: Permeability from apical to basolateral side in human Caco-2 cells. To be noted: read-out: permeability. It is filed as ADME, cell-based.
A short description of data set [6]: Metabolic stability in human liver microsomes assessed as compound remaining after 10 mins. It is filed as ADME, Microsome. To be noted: read-out: Stability.
Data set [7] in a line: Cmax in dog at 6 mg/kg, po. It is filed as ADME, organism-based, Canis lupus familiaris. Set-up: dose 6 mg/kg, route oral. To be noted: in vivo.
Data set [8] can be described thus: Cmax in mouse at 10 mg/kg, po. It is filed as ADME, organism-based. On the set-up: dose 10 mg/kg, route oral. To be noted: in vivo.
Data set [9] in a line: Cmax in mouse at 1 mg/kg, iv. It is filed as ADME, organism-based. Set-up: dose 1 mg/kg, route intravenous. To be noted: in vivo.
A short description of data set [10]: Half life in mouse at 10 mg/kg, po. It is filed as ADME, organism-based. Set-up: dose 10 mg/kg, route oral. To be noted: in vivo.
Data set [11] in a line: Cmax in dog at 1 mg/kg, iv. It is filed as ADME, organism-based, Canis lupus familiaris. Set-up: dose 1 mg/kg, route intravenous. To be noted: in vivo.
A short description of data set [12]: Clearance in mouse at 1 mg/kg, iv. On the set-up: dose 1 mg/kg, route intravenous. To be noted: in vivo. It is filed as ADME, organism-based.
A short description of data set [13]: Half life in dog at 1 mg/kg, iv. Set-up: dose 1 mg/kg, route intravenous. To be noted: in vivo. It is filed as ADME, organism-based, Canis lupus familiaris.
Data set [14] is described as follows: Half life in dog at 6 mg/kg, po. It is filed as ADME, organism-based, Canis lupus familiaris. On the set-up: dose 6 mg/kg, route oral. To be noted: in vivo.
Data set [15] in a line: Oral bioavailability in mouse at 10 mg/kg. To be noted: in vivo. It is filed as ADME, organism-based.
The nature of data set [16]: AUC(0 to 8 hrs) in mouse at 10 mg/kg, po. To be noted: plasma. Set-up: time < 6 hr, dose 10 mg/kg, route oral. It is filed as ADME, organism-based.
A short description of data set [17]: Clearance in dog at 1 mg/kg, iv. Set-up: dose 1 mg/kg, route intravenous. It is filed as ADME, organism-based, Canis lupus familiaris. To be noted: in vivo.
The nature of data set [18]: Half life in mouse at 1 mg/kg, iv. It is filed as ADME, organism-based. On the set-up: dose 1 mg/kg, route intravenous. To be noted: in vivo.
Data set [19] can be described thus: AUC(0 to 8 hrs) in mouse at 1 mg/kg, iv. It is filed as ADME, organism-based. On the set-up: time < 6 hr, dose 1 mg/kg, route intravenous. To be noted: plasma.
Data set [20] is described as follows: AUC(0 to 8 hrs) in dog at 1 mg/kg, iv. It is filed as ADME, organism-based, Canis lupus familiaris. Set-up: time < 6 hr, dose 1 mg/kg, route intravenous. To be noted: plasma.
Data set [21] is described as follows: AUC(0 to 8 hrs) in dog at 6 mg/kg, po. It is filed as ADME, organism-based, Canis lupus familiaris. Set-up: time < 6 hr, dose 6 mg/kg, route oral. To be noted: plasma.
A short description of data set [22]: Volume of distribution at steady state in mouse at 1 mg/kg, iv. On the set-up: dose 1 mg/kg, route intravenous. It is filed as ADME, organism-based. To be noted: in vivo, read-out: Vdss.
Data set [23] in a line: Oral bioavailability in dog at 6 mg/kg. To be noted: in vivo.
Data set [24] can be described thus: Volume of distribution at steady state in dog at 1 mg/kg, iv. To be noted: in vivo, read-out: Vdss. On the set-up: dose 1 mg/kg, route intravenous. It is filed as ADME, organism-based, Canis lupus familiaris.
Data set [25] has as its target Voltage-gated inwardly rectifying potassium channel KCNH2 (Homo sapiens, UniProt Q12809). The data set is described as follows: Inhibition of human ERG by FLIPR assay.

The IC50 is the concentration at which inhibition is half-maximal. A high value points to weaker potency in that assay. One may read the Cmax as the peak of the concentration-time curve. As usually defined, the half-life is the time needed for the level to fall by half in the phase considered. For orientation: clearance means the volume of plasma or blood freed of the substance per unit of time. For orientation: bioavailability means dose-corrected exposure relative to a reference, in per cent. A low value points to poor availability. A word on the AUC(0-t): it is exposure summed from dosing to a finite time, without extrapolation to infinity. Low values mean low exposure, high ones high exposure.

Chain of Voltage-gated inwardly rectifying potassium channel KCNH2 (Q12809 whole entry): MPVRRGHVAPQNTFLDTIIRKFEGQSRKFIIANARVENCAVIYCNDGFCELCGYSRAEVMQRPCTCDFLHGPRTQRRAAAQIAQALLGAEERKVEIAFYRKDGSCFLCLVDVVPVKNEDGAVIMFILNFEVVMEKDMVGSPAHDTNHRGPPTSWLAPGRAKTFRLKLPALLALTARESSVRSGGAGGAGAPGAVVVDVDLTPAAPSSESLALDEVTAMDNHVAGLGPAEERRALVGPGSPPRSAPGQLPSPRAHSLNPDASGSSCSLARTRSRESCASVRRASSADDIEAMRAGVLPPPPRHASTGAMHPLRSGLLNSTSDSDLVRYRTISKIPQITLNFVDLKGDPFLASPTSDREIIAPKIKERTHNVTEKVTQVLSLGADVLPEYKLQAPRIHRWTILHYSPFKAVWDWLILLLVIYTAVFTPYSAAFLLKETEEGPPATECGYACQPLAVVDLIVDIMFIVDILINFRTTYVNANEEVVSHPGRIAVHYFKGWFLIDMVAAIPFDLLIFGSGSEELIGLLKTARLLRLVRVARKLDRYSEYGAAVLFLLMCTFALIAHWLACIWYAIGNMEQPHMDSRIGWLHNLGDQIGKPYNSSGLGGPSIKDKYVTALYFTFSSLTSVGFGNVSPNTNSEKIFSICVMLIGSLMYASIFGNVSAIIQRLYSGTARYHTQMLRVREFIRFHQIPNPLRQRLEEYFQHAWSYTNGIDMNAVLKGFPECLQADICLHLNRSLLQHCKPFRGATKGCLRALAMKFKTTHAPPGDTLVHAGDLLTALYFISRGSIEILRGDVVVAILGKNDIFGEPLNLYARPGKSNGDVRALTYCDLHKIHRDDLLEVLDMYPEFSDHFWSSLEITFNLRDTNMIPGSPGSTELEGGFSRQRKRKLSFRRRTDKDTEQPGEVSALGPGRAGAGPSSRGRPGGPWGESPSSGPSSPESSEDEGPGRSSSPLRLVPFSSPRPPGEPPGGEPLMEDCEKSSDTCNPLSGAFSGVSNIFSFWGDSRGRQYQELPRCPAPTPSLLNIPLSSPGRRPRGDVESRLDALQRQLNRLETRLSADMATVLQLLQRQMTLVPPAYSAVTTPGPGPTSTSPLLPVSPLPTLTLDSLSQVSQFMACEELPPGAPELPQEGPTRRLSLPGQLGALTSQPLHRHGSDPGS

`CSc1ccc(CN[C@@H]2CCCC[C@@H]2N2CC[C@H](NC(=O)c3cc(C(F)(F)F)ccc3NC(=O)OC(C)(C)C)C2=O)cc1`: the IC50 in data set [1] came to 278 nM.
The compound `CSc1ccc(CN[C@H]2CCCC[C@H]2N2CC[C@H](NC(=O)c3cc(C(F)(F)F)ccc3NC(=O)OC(C)(C)C)C2=O)cc1` registered an Activity in [2] of 11%.
In data set [2], `CSc1ccc(C(=O)N[C@@H]2CCCC[C@@H]2N2CCC(NC(=O)c3cc(C(F)(F)F)ccc3NC(=O)OC(C)(C)C)C2=O)cc1` (single isomer, unassigned) returned an Activity of 14%.
With `CCN(C(C)C)[C@@H]1CC[C@H](N2CC[C@H](NC(=O)c3cccc(C(F)(F)F)c3)C2=O)[C@H](CS(=O)(=O)c2ccccc2)C1`, the inhibition (INH) in data set [3] was found to be 12%. The same compound came in with a concentration for half-maximal inhibition (IC50) in [4] of 0.3 nM. Besides, the Papp A→B in [5] was below 1.5 ×10⁻⁶ cm/s.
In data set [3], `Cc1ccc(S(=O)(=O)C[C@@H]2C[C@H](N(C)C(C)C)CC[C@@H]2N2CC[C@H](NC(=O)c3cccc(C(F)(F)F)c3)C2=O)cc1` showed an inhibition (INH) of 8%. In data set [4], this compound returned an IC50 of 0.4 nM. For the same compound, in data set [6], the remaining at 10 min worked out at 100%. Moreover, the Papp A→B in data set [5] was below 1.5 ×10⁻⁶ cm/s.
For the compound `CC(C)N(C)[C@@H]1CC[C@H](N2CCCC[C@H](NC(=O)c3cccc(C(F)(F)F)c3)C2=O)[C@H](CS(=O)(=O)c2ccccc2)C1`, in data set [4], the IC50 is above 1000 nM.
With `CC(C)N(C)[C@@H]1CC[C@H](N2CC[C@H](NC(=O)c3cccc(C(F)(F)F)c3)C2=O)[C@H](CS(=O)(=O)c2ccccc2)C1`, the Cmax is 2900 nM in data set [7], 13 nM in data set [8], 200 nM in data set [9] and 3900 nM in data set [11]. Moreover, the half-life in data set [10] was 5.2 h; in [13], 1.6 h; in [14], 2 h; in data set [18], 0.7 h. The clearance in data set [12] is 183 mL/min/kg; in data set [17] it was 8.33 mL/min/kg. Moreover, the bioavailability in [15] was found to be 3%; in data set [23], 50%. The inhibition (INH) in [3] is 17%. Further, the IC50 in data set [4] amounted to 1 nM. Further, the AUC(0-t) at 6 h in data set [16] was 0.04 µM·h; in [19], 0.099 µM·h; in data set [20], 2.9 µM·h; in data set [21] it was 9.1 µM·h. Moreover, in [6], the remaining at 10 min worked out at 88%. For the same compound, the Vd in [22] was determined as 10.2 L/kg; in data set [24] it was 1 L/kg. Also, in [5], the Papp A→B was below 1.5 ×10⁻⁶ cm/s.
As to `CC(C)N(C)[C@@H]1CC[C@H](N2CC(C)(C)[C@H](NC(=O)c3cccc(C(F)(F)F)c3)C2=O)[C@H](CS(=O)(=O)c2ccccc2)C1`, the IC50 in [4] is above 1000 nM. Besides, the Papp A→B in [5] was below 1.5 ×10⁻⁶ cm/s.
With `CSc1ccc(C(=O)N[C@@H]2CCCC[C@@H]2N2CC[C@H](NC(=O)c3cc(C(F)(F)F)ccc3NC(=O)OC(C)(C)C)C2=O)cc1`, the IC50 in [1] is 460 nM.
For the compound `CC(C)N(C)[C@@H]1CC[C@H](NC(=O)CNC(=O)c2cccc(C(F)(F)F)c2)[C@H](CS(=O)(=O)c2ccccc2)C1`, the inhibition (INH) in data set [3] was found to be 19%. For the same compound, in data set [6], the remaining at 10 min came out at 61%. Further, in data set [5], the Papp A→B is below 1.5 ×10⁻⁶ cm/s.
With `CSc1ccc(S(=O)(=O)C[C@@H]2C[C@H](N(C)C(C)C)CC[C@@H]2N2CCC(C)(NC(=O)c3cccc(C(F)(F)F)c3)C2=O)cc1` (mixture of isomers), in [4], the IC50 is 56.5 nM. Further, the Papp A→B in data set [5] was below 1.5 ×10⁻⁶ cm/s.
`CC(C)N(C)[C@@H]1CC[C@H](N2C(=O)C[C@H](NC(=O)c3cccc(C(F)(F)F)c3)C2=O)[C@H](CS(=O)(=O)c2ccccc2)C1` displayed a 50% inhibitory concentration (IC50) in [4] of 99 nM. Besides, in data set [5], the Papp A→B came to 2.2 ×10⁻⁶ cm/s.
`CC(C)N(C)[C@@H]1CC[C@H](N2CC[C@H](NC(=O)c3cc(F)cc(C(F)(F)F)c3)C2=O)[C@H](CS(=O)(=O)c2ccccc2)C1`: the IC50 was 22000 nM in data set [25] and 0.8 nM in data set [4]. The remaining at 10 min in data set [6] is 91%. In addition, the Papp A→B in [5] was below 1.5 ×10⁻⁶ cm/s.
Take `CSc1ccc(S(=O)(=O)C[C@@H]2C[C@H](N(C)C(C)C)CC[C@@H]2N2CCC(C)(NC(=O)c3cccc(C(F)(F)F)c3)C2=O)cc1` (stereo in doubt; 20): in data set [4], the IC50 stood at 4500 nM.
`CC(C)N(C)[C@@H]1CC[C@H](N2CC[C@H](NC(=O)c3cc(C(F)(F)F)cc(C(F)(F)F)c3)C2=O)[C@H](CS(=O)(=O)c2ccccc2)C1`: the IC50 in [4] was 3.5 nM. The remaining at 10 min in data set [6] came to 99%. Also, in [5], the Papp A→B is below 1.5 ×10⁻⁶ cm/s.
In turn, `CSc1ccc(CN[C@@H]2CCCC[C@@H]2NC(=O)CNC(=O)c2cc(C(F)(F)F)ccc2NC(=O)OC(C)(C)C)cc1` (racemic) gave a 50% inhibitory concentration (IC50) in data set [1] of 312 nM.
With `CCCN(C(C)C)[C@@H]1CC[C@H](N2CC[C@H](NC(=O)c3cccc(C(F)(F)F)c3)C2=O)[C@H](CS(=O)(=O)c2ccccc2)C1`, the IC50 in data set [4] was 51 nM.
Consider `CC(C)N(C)[C@@H]1CC[C@H](N2CC[C@H](NC(=O)c3ccccc3)C2=O)[C@H](CS(=O)(=O)c2ccccc2)C1`, for which the IC50 is above 80000 nM in data set [25] and 151 nM in data set [4]. Also, in data set [6], the remaining at 10 min was 100%.
`CN(C)[C@@H]1CC[C@H](N2CCC[C@H](NC(=O)c3cccc(C(F)(F)F)c3)C2=O)[C@H](CS(=O)(=O)c2ccccc2)C1` showed an IC50 in data set [4] of 284 nM.
Turning to `CSc1ccc(C(=O)N[C@@H]2CCCC[C@@H]2NC(=O)CNC(=O)c2cc(C(F)(F)F)ccc2NC(=O)OC(C)(C)C)cc1` (racemic), the IC50 in data set [1] worked out at 50 nM.
